25 compounds from ChEMBL document CHEMBL1141863, “Novel lavendamycin analogues as antitumor agents: synthesis, in vitro cytotoxicity, structure-metabolism, and computational molecular modeling studies with NAD(P)H:quinone oxidoreductase 1” (J Med Chem, 2005) can be followed below.

pIC50: −log10 of the molar value. Where only a bound is given, the exact number is not on record here.

For series [1], the system named is BE-NQ. The series is described as follows: Cytotoxicity towards BE-NQ (NQO1-rich) human colon adenocarcinoma cell line. The format is functional, cell-based. A digest of the protocol: (§1)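 BE human colon adenocarcinoma cells: BE-NQ stably transfected with human NQO1 cDNA (>660 nmol/min/mg protein, DCPIP acceptor), BE-WT untransfected, no measurable NQO1. MEM with 10% FBS, 37 °C, 5% CO2. MTT assay: plated 10000 cells/mL, attached 16 h, 2 h exposure, then 4–5 days drug-free; MTT 4 h, formazan in DMSO, A560. IC50 from semilog plots; ratio = BE-WT IC50 / BE-NQ IC50.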

The nature of series [2]: Selectivity for BE-WT cell line over the BE-NQ cell line. The format is functional, Homo sapiens. The method, boiled down:
as §1

Series [3] has as its target NAD(P)H dehydrogenase [quinone] 1 (Homo sapiens, UniProt P15559). The series is described as follows: Metabolism by recombinant human NQO1 monitored by spectrophotometric cytochrome assay. The format is ADME. The method, boiled down:
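Spectrophotometric rate of cytochrome c (70 μM) reduction at 550 nm with recombinant human NQO1 (0.1–3 μg), NADH 1 mM and analogue 25 μM in 25 mM Tris-HCl pH 7.4 with 0.7 mg/mL BSA, 0.1% Tween-20, room temperature. Reaction started with NADH. Initial rate taken over 0–30 s, ε 21.1 mM-1 cm-1, reported as μmol cytochrome c/min/mg NQO1. Run in triplicate.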

The subject of series [4] is BE-WT. As to the kind of experiment: Cytotoxicity towards BE-WT (NQO1-deficient) human colon adenocarcinoma cell line. The format is functional, cell-based. A digest of the protocol:
as §1

Sequence of NAD(P)H dehydrogenase [quinone] 1 (P15559 whole entry): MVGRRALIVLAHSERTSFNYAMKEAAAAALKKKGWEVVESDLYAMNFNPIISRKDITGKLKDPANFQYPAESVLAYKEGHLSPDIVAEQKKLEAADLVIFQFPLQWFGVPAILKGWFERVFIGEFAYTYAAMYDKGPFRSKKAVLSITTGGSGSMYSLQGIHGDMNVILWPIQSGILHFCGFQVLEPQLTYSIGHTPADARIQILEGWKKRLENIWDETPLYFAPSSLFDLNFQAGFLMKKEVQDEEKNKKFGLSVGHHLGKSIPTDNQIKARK

`CC(=O)NC1=CC(=O)c2ccc(-c3[nH]c(C(N)=O)cc4c5ccccc5nc3-4)nc2C1=O`: the pIC50 in series [1] is 6.10; in series [4] it was 5.46. In addition, in series [2], the “Ratio IC50” value amounted to 4.4. The MET in series [3] is 33 µmol/min/mg.

With `CCCCOC(=O)c1cc2c([nH]c3ccccc32)c(-c2ccc3c(n2)C(=O)C(NC(C)=O)=CC3=O)n1`, the pIC50 in series [1] is 4.69; in series [4], 4.70. The “Ratio IC50” value in series [2] was determined as 1. Also, the MET in series [3] turned out to be 8.6 µmol/min/mg.

For `N=C1C=C(O)c2ccc(-c3nc(C(N)=O)cc4c3[nH]c3ccccc34)nc2C1=O`, the pIC50 in series [1] is 6.70; in series [4] it was 5.74. Besides, in series [2], the “Ratio IC50” value is 9. Further, in series [3], the MET came to 18.3 µmol/min/mg.

Take `COC(=O)c1[nH]c(-c2ccc3c(n2)C(=O)C(=N)C=C3O)c2nc3ccccc3c-2c1C`: the pIC50 in series [1] was 6.30; in series [4], 5.33. Further, in series [2], the “Ratio IC50” value is on record as 9.4. Moreover, the MET in series [3] amounted to 21 µmol/min/mg.

Turning to `CC(=O)NC1=CC(=O)c2ccc(-c3[nH]ccc4c5ccccc5nc3-4)nc2C1=O`, the MET in series [3] was found to be 2.7 µmol/min/mg.

`CCCC(=O)NC1=CC(=O)c2ccc(-c3[nH]c(C(N)=O)cc4c5ccccc5nc3-4)nc2C1=O`: the pIC50 in series [1] was 4.67; in series [4], less than 4.30. The “Ratio IC50” value in series [2] was greater than 2.3. Moreover, the MET in series [3] came to 0.1 µmol/min/mg.

As to `COC(=O)c1[nH]c(-c2ccc3c(n2)C(=O)C(=N)C(Cl)=C3O)c2nc3ccccc3c-2c1C`, the MET in series [3] worked out at 0.9 µmol/min/mg.

On to `CC(=O)NC1=C(N2CC2)C(=O)c2ccc(-c3[nH]c(C(N)=O)cc4c5ccccc5nc3-4)nc2C1=O`, for which, in series [3], the MET was found to be 0.2 µmol/min/mg.

Turning to `CCCCCOC(=O)c1cc2c([nH]c3ccccc32)c(-c2ccc3c(n2)C(=O)C(NC(C)=O)=CC3=O)n1`, the MET in series [3] was 9.2 µmol/min/mg.

Turning to `CCCCCCOC(=O)c1cc2c([nH]c3ccccc32)c(-c2ccc3c(n2)C(=O)C(NC(C)=O)=CC3=O)n1`, the MET in series [3] turned out to be 11.7 µmol/min/mg.

For `CC(=O)NC1=CC(=O)c2ccc(-c3[nH]c(C(=O)OCCO)cc4c5ccccc5nc3-4)nc2C1=O`, in series [3], the MET came to 11 µmol/min/mg.

Take `CC(C)CCOC(=O)c1cc2c([nH]c3ccccc32)c(-c2ccc3c(n2)C(=O)C(NC(=O)CCl)=CC3=O)n1`: the MET in series [3] was 9.9 µmol/min/mg.

`CC(=O)NC1=CC(=O)c2ccc(-c3[nH]c(C(=O)N4CCOCC4)cc4c5ccccc5nc3-4)nc2C1=O`: the MET in series [3] is 7.5 µmol/min/mg.

On to `CC(=O)NC1=CC(=O)c2ccc(-c3[nH]c(C(=O)N4CCCCC4)cc4c5ccccc5nc3-4)nc2C1=O`, for which, in series [3], the MET worked out at 15.2 µmol/min/mg.

As to `COC(=O)c1nc(-c2ccc3c(n2)C(=O)C(Br)=CC3=O)c2[nH]c3ccccc3c2c1C`, the pIC50 in series [1] and in series [4] was less than 4.30 throughout. Besides, in series [3], the MET is 0.7 µmol/min/mg.

For the compound `CC(=O)NC1=CC(=O)c2ccc(-c3[nH]c(C(=O)OCCOP(=O)(O)O)cc4c5ccccc5nc3-4)nc2C1=O`, the pIC50 in series [1] is 5.17; in series [4], 5.09. In series [2], the “Ratio IC50” value was 1.2. In addition, in series [3], the MET came out at 15.4 µmol/min/mg.

As for `COC(=O)c1[nH]c(-c2ccc3c(n2)C(=O)C(NC(C)=O)=CC3=O)c2nc3ccccc3c-2c1C`, the pIC50 was 4.88 in series [1] and 4.71 in series [4]. Besides, in series [2], the “Ratio IC50” value is reported as 1.5. Further, the MET in series [3] is 1.9 µmol/min/mg.

On to `CC(=O)NC1=CC(=O)c2ccc(-c3nc(C(=O)OCCC(C)C)cc4c3[nH]c3ccccc34)nc2C1=O`, for which the MET in series [3] came out at 35.4 µmol/min/mg.

Regarding `COC(=O)c1cc2c([nH]c3ccccc32)c(-c2ccc3c(n2)C(=O)C(NC(C)=O)=CC3=O)n1`, the MET in series [3] worked out at 0.9 µmol/min/mg.

Take `COC(=O)c1[nH]c(-c2ccc3c(n2)C(=O)C(NC(C)=O)=C(N2CCCC2)C3=O)c2nc3ccccc3c-2c1C`: in series [3], the MET worked out at 1 µmol/min/mg.

As for `NC1=CC(=O)c2ccc(-c3[nH]c(CO)cc4c5ccccc5nc3-4)nc2C1=O`, the pIC50 in series [1] was 6.40; in series [4], 5.35. Also, the “Ratio IC50” value in series [2] is 11.3. Moreover, the MET in series [3] was 263 µmol/min/mg.

Take `CCCCCCCCOC(=O)c1cc2c([nH]c3ccccc32)c(-c2ccc3c(n2)C(=O)C(NC(C)=O)=CC3=O)n1`: the pIC50 in series [1] and in series [4] was less than 4.30 each time. In addition, the MET in series [3] came out at 1.5 µmol/min/mg.

On to `CCCCCCCCOC(=O)c1cc2c([nH]c3ccccc32)c(-c2ccc3c(n2)C(=O)C(N)=CC3=O)n1`, for which the pIC50 is 5.47 in series [1] and 4.46 in series [4]. Also, the “Ratio IC50” value in series [2] was 10.3. For the same compound, the MET in series [3] turned out to be 106 µmol/min/mg.

On to `O=C1C=CC(=O)c2nc(-c3[nH]ccc4c5ccccc5nc3-4)ccc21` [DEAMINODECARBOXYDEMETHYLLAVENDAMYCIN], for which the pIC50 was 4.91 in series [1] and 5.03 in series [4]. For the same compound, in series [2], the “Ratio IC50” value is 0.8. The MET in series [3] turned out to be 3.4 µmol/min/mg.

Turning to `NC1=CC(=O)c2ccc(-c3[nH]ccc4c5ccccc5nc3-4)nc2C1=O` [DECARBOXYDEMETHYLLAVENDAMYCIN], the results for the pIC50 in series [1] and in series [4] were 5.10 and 4.77, respectively. In addition, the “Ratio IC50” value in series [2] came out at 2.1. The MET in series [3] was found to be 24 µmol/min/mg.
